Assay results gathered from unrelated publications.
Route: oral

O=C(NCCN1CCCC1)c1cc(-c2ccc(CN3CCOCC3)cc2)nc2ccc(F)cc12 — bioavailability (male beagle dog; blood; 3 mg/kg): 46%
CC#Cc1cncc(-c2ccc3c(c2)[C@@]2(N=C(C)C(N)=N2)[C@]2(CC[C@H](OC)CC2)C3)c1 — bioavailability (male beagle dog; plasma; 3 µmol/kg): 80%
N#C[C@@]1(c2ccc3c(N)ncnn23)O[C@H](CO)[C@@H](O)[C@H]1O — bioavailability (dog; plasma; 5 mg/kg): 92%
Cc1cc(Nc2ccc(S(F)(F)(F)(F)F)cc2)n2nc(C(C)(F)F)nc2n1 — bioavailability (male beagle dog; plasma): ~20%
C=CC(=O)Nc1cc(Nc2nccc(Nc3cc(Cl)c(F)cc3C(C)(C)O)n2)c(OC)cc1N1CC[C@@H](N(C)C)C1 — bioavailability (beagle dog; plasma; 1 mg/kg): 48.8%
Oc1c(-n2ccnn2)cnn1-c1cc(N2CCOCC2)ncn1 — bioavailability (female dog; plasma; 1.5 mg/kg): 71%
Fc1ccc(Nc2n[nH]c3cccnc23)cc1Cl — bioavailability (dog; plasma): 36%
C#Cc1cnc2nc(O)n(C(CC)CC)c2n1 — bioavailability (male beagle dog; plasma; 1 mg/kg): > 90%
COc1ccc2c(c1OCc1ccccc1)C[C@@H](C(=O)O)N(C(=O)C(c1ccccc1)c1ccccc1)C2 — bioavailability (male beagle dog; plasma; 3 mg/kg): 39%
